Data taken from ChEMBL document CHEMBL1772954, “Antifungal, cytotoxic and SAR studies of a series of N-alkyl, N-aryl and N-alkylphenyl-1,4-pyrrolediones and related compounds” (Bioorg Med Chem, 2011).
≈ marks a conversion by molar mass, not a printed value.

How the values were obtained:
Format in all cases: functional
Saccharomyces cerevisiae = assay: Antifungal activity against Saccharomyces cerevisiae ATCC 9763
Summary of the method: (§1)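 CLSI M27-A3 broth microdilution in RPMI-1640 buffered to pH 7.0 with MOPS. Inoculum 1-5 × 10^3 CFU/mL. Compound twofold dilutions from 250 to 0.24 µg/ml, final DMSO <1%. Incubated at 35 °C in a moist, dark chamber and read at 48 h. MIC is the lowest concentration giving total growth inhibition. For MFC, 5 µL from clear wells was plated in duplicate on SDA; MFC is the lowest concentration with no growth.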

[1] = system: Trichophyton mentagrophytes; assay: Antifungal activity against Trichophyton mentagrophytes ATCC 9972
Summary of the method: (§2)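 Dermatophytes tested by CLSI M38-A2 microdilution in MOPS-buffered RPMI-1640 at pH 7.0. Inoculum 1-5 × 10^3 CFU/mL; compounds 250 to 0.24 µg/ml in twofold steps, final DMSO <1%. Incubated at 28 °C in a moist, dark chamber and read according to control growth. MIC is the lowest concentration with complete inhibition. MFC is the lowest concentration with no growth after duplicate subculture on SDA.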

Aspergillus flavus = assay: Antifungal activity against Aspergillus flavus ATCC 9170
Summary of the method: (§3)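 Broth microdilution per CLSI M38-A2 in RPMI-1640 with MOPS at pH 7.0. Inoculum 1-5 × 10^3 CFU/mL, with twofold compound dilutions spanning 250-0.24 µg/ml (final DMSO <1%). Plates incubated at 35 °C, moist and dark, and read when the control fungus had grown. MIC is total growth inhibition. MFC comes from subculturing clear wells in duplicate onto SDA.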

Aspergillus niger = assay: Antifungal activity against Aspergillus niger ATCC 9029; summary of the method: as §3
Trichophyton rubrum = assay: Antifungal activity against Trichophyton rubrum C 113 2000; summary of the method: as §2
Nannizzia gypsea = assay: Antifungal activity against Microsporum gypseum C 115 2000; summary of the method: as §2
Aspergillus fumigatus = assay: Antifungal activity against Aspergillus fumigatus ATCC 26934; summary of the method: as §3
Candida tropicalis = assay: Antifungal activity against Candida tropicalis C 131 2000; summary of the method: as §1
Candida albicans = assay: Antifungal activity against Candida albicans ATCC 10213; summary of the method: as §1
Cryptococcus neoformans = assay: Antifungal activity against Cryptococcus neoformans ATCC 32264; summary of the method: as §1

Row | Structure (SMILES) | MFC (Saccharomyces cerevisiae) [µg/mL] | MIC (Saccharomyces cerevisiae) [µg/mL] | MFC [1] [µg/mL] | MIC [1] [µg/mL] | MFC (Aspergillus flavus) [µg/mL] | MIC (Aspergillus flavus) [µg/mL] | MFC (Aspergillus niger) [µg/mL] | MIC (Aspergillus niger) [µg/mL] | MFC (Trichophyton rubrum) [µg/mL] | MIC (Trichophyton rubrum) [µg/mL] | MFC (Nannizzia gypsea) [µg/mL] | MIC (Nannizzia gypsea) [µg/mL] | MFC (Aspergillus fumigatus) [µg/mL] | MIC (Aspergillus fumigatus) [µg/mL] | MFC (Candida tropicalis) [µg/mL] | MFC (Candida albicans) [µg/mL] | MIC (Candida albicans) [µg/mL] | MFC (Cryptococcus neoformans) [µg/mL] | MIC (Cryptococcus neoformans) [µg/mL] | MIC (Candida tropicalis) [µg/mL]
1 | CC(=O)N1CCN(c2ccc(OCC3COC(Cn4ccnc4)(c4ccc(Cl)cc4Cl)O3)cc2)CC1 (stereo not drawn) [KETOCONAZOLE] | 0.97 (≈ 1.83 µM) | 0.48 (≈ 0.903 µM) | 0.12 (≈ 0.226 µM) | 0.03 (≈ 0.0565 µM) | 3.9 (≈ 7.34 µM) | 0.48 (≈ 0.903 µM) | 1.95 (≈ 3.67 µM) | 0.24 (≈ 0.452 µM) | 0.12 (≈ 0.226 µM) | 0.03 (≈ 0.0565 µM) | 0.24 (≈ 0.452 µM) | 0.06 (≈ 0.113 µM) | 3.9 (≈ 7.34 µM) | 0.12 (≈ 0.226 µM) | 0.97 (≈ 1.83 µM) | 1.95 (≈ 3.67 µM) | 0.48 (≈ 0.903 µM) | 1.95 (≈ 3.67 µM) | 0.24 (≈ 0.452 µM) | 
2 | O=C1CCC(=O)N1CCCc1ccccc1 | > 250 | > 250 | > 250 | > 250 | > 250 | > 250 | > 250 | > 250 | > 250 | > 250 | > 250 | > 250 | > 250 | > 250 | > 250 | > 250 | > 250 | > 250 | > 250 | > 250
3 | O=C(O)/C=C\C(=O)Nc1ccccc1 | > 250 | 125 (≈ 654 µM) | > 250 | 250 (≈ 1310 µM) | > 250 | > 250 | > 250 | > 250 | 250 (≈ 1310 µM) | 62.5 (≈ 327 µM) | > 250 | 125 (≈ 654 µM) | > 250 | > 250 | > 250 | > 250 |  | > 250 | > 250 | > 250
4 | O=C1C=CC(O)N1CCc1ccccc1 (stereo not drawn) | > 250 | 250 (≈ 1230 µM) | 62.5 (≈ 308 µM) | 31.2 (≈ 154 µM) | > 250 | > 250 | > 250 | > 250 | 125 (≈ 615 µM) | 62.5 (≈ 308 µM) | 125 (≈ 615 µM) | 62.5 (≈ 308 µM) | > 250 | > 250 | > 250 | 125 (≈ 615 µM) | 62.5 (≈ 308 µM) | > 250 | 62.5 (≈ 308 µM) | 250 (≈ 1230 µM)
5 | CC1=CC(O)N(c2ccccc2)C1=O (stereo not drawn) | > 250 | > 250 | > 250 | > 250 | > 250 | > 250 | > 250 | > 250 | > 250 | > 250 | > 250 | > 250 | > 250 | > 250 | > 250 | > 250 | > 250 | > 250 | > 250 | > 250
6 | CC1=C(C)C(=O)N(CCCCc2ccccc2)C1=O | > 250 | > 250 | > 250 | 125 (≈ 486 µM) | > 250 | > 250 | > 250 | > 250 | 250 (≈ 972 µM) | 125 (≈ 486 µM) | > 250 | 250 (≈ 972 µM) | > 250 | > 250 | > 250 | > 250 | > 250 | > 250 | > 250 | > 250
7 | CC1=C(C)C(=O)N(Cc2ccccc2)C1=O | > 250 | 250 (≈ 1160 µM) | 250 (≈ 1160 µM) | 125 (≈ 581 µM) | > 250 | > 250 | > 250 | > 250 | 125 (≈ 581 µM) | 62.5 (≈ 290 µM) | 250 (≈ 1160 µM) | 125 (≈ 581 µM) | > 250 | > 250 | > 250 | > 250 | 125 (≈ 581 µM) | 250 (≈ 1160 µM) | 125 (≈ 581 µM) | 125 (≈ 581 µM)
8 | CC1=C(C)C(=O)N(CCc2ccccc2)C1=O | > 250 | > 250 | > 250 | 250 (≈ 1090 µM) | > 250 | > 250 | > 250 | > 250 | 250 (≈ 1090 µM) | 62.5 (≈ 273 µM) | > 250 | 250 (≈ 1090 µM) | > 250 | > 250 | > 250 | > 250 | > 250 | > 250 | 250 (≈ 1090 µM) | > 250
9 | O=C1CCC(=O)N1CCc1ccccc1 | > 250 | > 250 | > 250 | > 250 | > 250 | > 250 | > 250 | > 250 | > 250 | > 250 | > 250 | > 250 | > 250 | > 250 | > 250 | > 250 | > 250 | > 250 | > 250 | > 250
10 | CC1=CC(=O)N(CCCc2ccccc2)C1O (stereo not drawn) | > 250 | > 250 | > 250 | 250 (≈ 1080 µM) | > 250 | > 250 | > 250 | > 250 | > 250 | 250 (≈ 1080 µM) | > 250 | 250 (≈ 1080 µM) | > 250 | > 250 | > 250 | > 250 | > 250 | > 250 | 250 (≈ 1080 µM) | > 250
11 | O=C1C=CC(O)N1c1ccccc1 (stereo not drawn) | > 250 | > 250 | > 250 | > 250 | > 250 | > 250 | > 250 | > 250 | > 250 | > 250 | > 250 | > 250 | > 250 | > 250 | > 250 | > 250 | > 250 | > 250 | 250 (≈ 1430 µM) | > 250
